Reference: ChEMBL document CHEMBL4396879, “Conjugation of Short Peptides to Dibenzodiazepinone-Type Muscarinic Acetylcholine Receptor Ligands Determines M2R Selectivity” (J Med Chem, 2019)

Legend:
[1] = biological target: T1, Muscarinic acetylcholine receptor M4 (Homo sapiens, UniProt P08173); assay: Displacement of [3H]-NMS from human muscarinic M4 receptor expressed in CHO-K9 cells after 3 hrs by microbeta2 scintillation counting method; type: cell-based
T1 sequence (P08173 whole entry): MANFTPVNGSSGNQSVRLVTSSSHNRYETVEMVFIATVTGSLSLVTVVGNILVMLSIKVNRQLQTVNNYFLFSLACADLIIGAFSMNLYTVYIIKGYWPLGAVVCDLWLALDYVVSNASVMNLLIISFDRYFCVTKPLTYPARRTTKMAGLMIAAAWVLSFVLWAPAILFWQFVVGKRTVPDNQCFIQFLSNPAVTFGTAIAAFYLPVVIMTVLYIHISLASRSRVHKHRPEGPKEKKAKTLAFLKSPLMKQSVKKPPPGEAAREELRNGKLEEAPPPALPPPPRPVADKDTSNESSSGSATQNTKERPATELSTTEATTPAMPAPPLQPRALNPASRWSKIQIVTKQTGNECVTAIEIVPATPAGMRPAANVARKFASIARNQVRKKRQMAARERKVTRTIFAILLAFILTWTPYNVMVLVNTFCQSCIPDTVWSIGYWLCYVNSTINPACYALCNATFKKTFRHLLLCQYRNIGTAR
Summary of the method: (§1)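 [3H]NMS competition binding on intact CHO-hMxR cells in L15 medium with 1% BSA, 3 h at 22 ± 1 °C with gentle shaking. [3H]NMS was 0.2 nM (M1, M2, M3), 0.1 nM (M4) or 0.3 nM (M5). […] Cells were lysed in urea/acetic acid/Triton and counted by liquid scintillation. Ki from Cheng-Prusoff. Triplicates, ≥3 experiments.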

[2] = biological target: T2, Muscarinic acetylcholine receptor M2 and M5 (Homo sapiens) (UniProt P08172+P08912); assay: Selectivity ratio of Ki for human muscarinic M5 receptor expressed in CHO-K9 cells to Ki for human muscarinic M2 receptor expressed in CHO-K9 cells; type: cell-based
Summary of the method: (§2)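 Ratio of mean Ki values. Each Ki came from an individual [3H]NMS competition experiment at the given CHO-hMxR subtype, converting IC50 to Ki by Cheng-Prusoff before averaging.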

[3] = biological target: T3, Muscarinic acetylcholine receptors; M2 & M3 (Homo sapiens) (UniProt P20309+P08172); assay: Selectivity ratio of Ki for human muscarinic M3 receptor expressed in CHO-K9 cells to Ki for human muscarinic M2 receptor expressed in CHO-K9 cells; type: cell-based; summary of the method: as §2
T3 sequence (P20309 whole entry, looked up, one chain of several): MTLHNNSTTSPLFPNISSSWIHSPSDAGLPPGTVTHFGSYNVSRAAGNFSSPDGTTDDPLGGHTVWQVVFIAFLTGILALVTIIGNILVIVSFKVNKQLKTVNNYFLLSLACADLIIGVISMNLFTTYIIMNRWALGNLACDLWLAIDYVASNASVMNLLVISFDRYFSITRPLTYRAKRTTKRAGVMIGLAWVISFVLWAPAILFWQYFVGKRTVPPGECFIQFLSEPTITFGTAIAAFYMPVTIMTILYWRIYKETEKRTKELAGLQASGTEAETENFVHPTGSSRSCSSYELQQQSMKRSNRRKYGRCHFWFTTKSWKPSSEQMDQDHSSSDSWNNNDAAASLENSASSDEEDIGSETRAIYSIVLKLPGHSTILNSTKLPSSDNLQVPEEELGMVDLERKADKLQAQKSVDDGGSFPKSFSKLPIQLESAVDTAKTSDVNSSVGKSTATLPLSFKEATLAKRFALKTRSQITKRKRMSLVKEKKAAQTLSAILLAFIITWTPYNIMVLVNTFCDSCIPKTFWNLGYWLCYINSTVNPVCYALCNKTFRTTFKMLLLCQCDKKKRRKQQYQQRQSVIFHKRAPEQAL

[4] = Stability of the compound in human plasma used as 1:2 ratio of plasma to pH 7.4 PBS assessed as intact compound at 100 uM incubated for 48 hr by LC-MS analysis; type: ADME, cell-free; details: plasma diluted with PBS (1:2), read-out: Stability
Summary of the method: (§3)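 Compound added at 100 μM (from 5 mM stock in acetonitrile/0.04% TFA 3:7) to heparinized human plasma/PBS pH 7.4 (1:2 v/v) with 10 μM 1-methyl-D-tryptophan as internal standard. Incubated shaking at 37 °C in triplicate. Aliquots were EtOH/acetonitrile-precipitated and analysed by RP-HPLC at 220 nm, with recovery correction against four-point calibrations.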

[5] = biological target: T4, Muscarinic acetylcholine receptor M3 (Homo sapiens, UniProt P20309); assay: Displacement of [3H]-NMS from human muscarinic M3 receptor expressed in CHO-K9 cells after 3 hrs by microbeta2 scintillation counting method; type: cell-based; summary of the method: as §1
T4 sequence (P20309 whole entry): as the sequence (P20309 whole entry, looked up, one chain of several) above

[6] = Stability of the compound in human plasma:PBS of pH 7.4 (1:2) assessed as intact compound at 100 uM incubated for 1 hr by LC-MS analysis; type: ADME, cell-free; details: plasma diluted with PBS (1:2), read-out: Stability; summary of the method: as §3
[7] = biological target: T5, Muscarinic acetylcholine receptor M2 and M4 (Homo sapiens) (UniProt P08173+P08172); assay: Selectivity ratio of Ki for human muscarinic M4 receptor expressed in CHO-K9 cells to Ki for human muscarinic M2 receptor expressed in CHO-K9 cells; type: cell-based; summary of the method: as §2
[8] = biological target: T6, Muscarinic acetylcholine receptor M5 (Homo sapiens, UniProt P08912); assay: Displacement of [3H]-NMS from human muscarinic M5 receptor expressed in CHO-K9 cells after 3 hrs by microbeta2 scintillation counting method; type: cell-based; summary of the method: as §1
T6 sequence (P08912 whole entry): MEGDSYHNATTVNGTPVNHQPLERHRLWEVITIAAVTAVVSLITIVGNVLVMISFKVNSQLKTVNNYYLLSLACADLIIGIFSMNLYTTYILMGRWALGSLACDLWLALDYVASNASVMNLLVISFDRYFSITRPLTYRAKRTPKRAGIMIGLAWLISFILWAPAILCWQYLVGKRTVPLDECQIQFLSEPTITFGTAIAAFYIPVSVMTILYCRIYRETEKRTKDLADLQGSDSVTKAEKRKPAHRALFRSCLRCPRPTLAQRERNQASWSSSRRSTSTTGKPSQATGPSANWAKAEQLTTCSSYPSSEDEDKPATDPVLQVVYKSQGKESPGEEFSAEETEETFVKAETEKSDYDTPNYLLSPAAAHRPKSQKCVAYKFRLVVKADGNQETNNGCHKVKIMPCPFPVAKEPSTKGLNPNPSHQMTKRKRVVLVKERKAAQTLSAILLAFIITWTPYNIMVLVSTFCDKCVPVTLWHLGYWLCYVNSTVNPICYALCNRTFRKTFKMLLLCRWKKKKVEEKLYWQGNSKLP

[9] = Stability of the compound in human plasma used as 1:2 ratio of plasma to pH 7.4 PBS assessed as intact compound at 100 uM incubated for 6 hr […]; type: ADME, cell-free; details: plasma diluted with PBS (1:2), read-out: Stability
[10] = biological target: T7, Muscarinic acetylcholine receptors; M1 & M2 (Homo sapiens) (UniProt P11229+P08172); assay: Selectivity ratio of Ki for human muscarinic M1 receptor expressed in CHO-K9 cells to Ki for human muscarinic M2 receptor expressed in CHO-K9 cells; type: cell-based; summary of the method: as §2
[11] = Stability of the compound in human plasma used as 1:2 ratio of plasma to pH 7.4 PBS assessed as intact compound at 100 uM incubated for 24 hr […]; type: ADME, cell-free; details: plasma diluted with PBS (1:2), read-out: Stability
[12] = biological target: T8, Muscarinic acetylcholine receptor M2 (Homo sapiens, UniProt P08172); assay: Displacement of [3H]-NMS from human muscarinic M2 receptor expressed in CHO-K9 cells after 3 hrs by microbeta2 scintillation counting method; type: cell-based; summary of the method: as §1
T8 sequence (P08172 whole entry): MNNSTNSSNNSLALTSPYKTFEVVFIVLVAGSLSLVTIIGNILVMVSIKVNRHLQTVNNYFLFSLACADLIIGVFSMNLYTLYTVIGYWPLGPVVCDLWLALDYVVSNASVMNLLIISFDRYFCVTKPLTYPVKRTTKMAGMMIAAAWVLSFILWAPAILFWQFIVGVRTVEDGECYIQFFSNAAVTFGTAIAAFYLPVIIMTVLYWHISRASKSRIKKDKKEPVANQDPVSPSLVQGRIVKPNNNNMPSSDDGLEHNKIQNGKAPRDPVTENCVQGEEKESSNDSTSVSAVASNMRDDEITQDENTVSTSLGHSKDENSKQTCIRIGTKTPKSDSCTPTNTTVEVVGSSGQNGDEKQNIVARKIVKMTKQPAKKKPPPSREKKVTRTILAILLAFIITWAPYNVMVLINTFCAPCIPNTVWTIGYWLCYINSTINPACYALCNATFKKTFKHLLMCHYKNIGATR

[13] = biological target: T9, Muscarinic acetylcholine receptor M1 (Homo sapiens, UniProt P11229); assay: Displacement of [3H]-NMS from human muscarinic M1 receptor expressed in CHO-K9 cells after 3 hrs by microbeta2 scintillation counting method; type: cell-based; summary of the method: as §1
T9 sequence (P11229 whole entry): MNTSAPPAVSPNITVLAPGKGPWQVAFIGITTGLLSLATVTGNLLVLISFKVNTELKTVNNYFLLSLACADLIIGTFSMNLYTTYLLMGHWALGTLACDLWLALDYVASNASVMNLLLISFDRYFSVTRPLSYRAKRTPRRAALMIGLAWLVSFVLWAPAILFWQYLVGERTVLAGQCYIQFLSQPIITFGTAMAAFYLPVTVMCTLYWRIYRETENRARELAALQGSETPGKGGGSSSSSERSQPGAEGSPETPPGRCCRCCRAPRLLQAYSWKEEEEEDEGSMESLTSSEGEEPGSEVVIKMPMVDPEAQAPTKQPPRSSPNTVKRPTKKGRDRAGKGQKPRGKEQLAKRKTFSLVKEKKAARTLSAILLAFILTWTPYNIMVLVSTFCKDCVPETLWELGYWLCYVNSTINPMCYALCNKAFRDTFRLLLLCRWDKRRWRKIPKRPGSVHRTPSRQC

[14] = biological target: T1, Muscarinic acetylcholine receptor M4; assay: Binding affinity to muscarinic M4 receptor (unknown origin) expressed in CHO cells; type: cell-based; summary of the method: as §1
[15] = biological target: T4, Muscarinic acetylcholine receptor M3; assay: Binding affinity to muscarinic M3 receptor (unknown origin) expressed in CHO cells; type: cell-based; summary of the method: as §1
[16] = biological target: T6, Muscarinic acetylcholine receptor M5; assay: Binding affinity to muscarinic M5 receptor (unknown origin) expressed in CHO cells; type: cell-based; summary of the method: as §1
[17] = biological target: T9, Muscarinic acetylcholine receptor M1; assay: Binding affinity to muscarinic M1 receptor (unknown origin) expressed in CHO cells; type: cell-based; summary of the method: as §1
[18] = biological target: T2, Muscarinic acetylcholine receptor M2 and M5 (Homo sapiens); assay: Selectivity ratio of ki for muscarinic M5 receptor (unknown origin) expressed in CHO cells to muscarinic M2 receptor (unknown origin) expressed in CHO cells; type: cell-based; summary of the method: as §2
[19] = biological target: T5, Muscarinic acetylcholine receptor M2 and M4 (Homo sapiens); assay: Selectivity ratio of ki for muscarinic M4 receptor (unknown origin) expressed in CHO cells to muscarinic M2 receptor (unknown origin) expressed in CHO cells; type: cell-based; summary of the method: as §2
[20] = biological target: T3, Muscarinic acetylcholine receptors; M2 & M3 (Homo sapiens); assay: Selectivity ratio of Ki for muscarinic M3 receptor (unknown origin) expressed in CHO cells to Ki for muscarinic M2 receptor (unknown origin) expressed in CHO cells; type: cell-based; summary of the method: as §2
[21] = biological target: T7, Muscarinic acetylcholine receptors; M1 & M2 (Homo sapiens); assay: Selectivity ratio of Ki for muscarinic M1 receptor (unknown origin) expressed in CHO cells to Ki for muscarinic M2 receptor (unknown origin) expressed in CHO cells; type: cell-based; summary of the method: as §2
[22] = biological target: T8, Muscarinic acetylcholine receptor M2; assay: Binding affinity to muscarinic M2 receptor (unknown origin) expressed in CHO cells; type: cell-based; summary of the method: as §1

CC(=O)N[C@@H](CCCNC(=N)N)C(=O)N[C@@H](CCCCN)C(=O)NCC(=O)NCCCCC1CCN(CC(=O)N2c3ccccc3NC(=O)c3ccccc32)CC1
Ki [1]: 17.4 nM
Ratio Ki [2]: 260
Ratio Ki [3]: 620
remaining at 48 h, 100 µM [4]: 83%
Ki [5]: 776 nM
remaining at 1 h, 100 µM [6]: > 99%
Ratio Ki [7]: 11
Ki [8]: 363 nM
remaining at 6 h, 100 µM [9]: > 99%
Ratio Ki [10]: 15
remaining at 24 h, 100 µM [11]: > 99%
Ki [12]: 1.48 nM
Ki [13]: 22.9 nM

CCN(CC)CCCCC1CCN(CC(=O)N2c3ccccc3C(=O)Nc3cccnc32)CC1
Ki [14]: 7.94 nM
Ki [15]: 100 nM
Ki [16]: 1260 nM
Ki [17]: 50.1 nM

CCCC(C)(C)C(=O)N(CC)CCCC1CCN(CC(=O)N2c3ccccc3NC(=O)c3ccccc32)CC1
Ratio Ki [18]: 40
Ratio Ki [19]: 6.3
Ki [14]: 50.1 nM
Ki [15]: 398 nM
Ki [16]: 316 nM
Ratio Ki [20]: 50
Ki [17]: 316 nM
Ratio Ki [21]: 40
Ki [22]: 7.94 nM
